Assay results from ChEMBL document CHEMBL2311424, “Inhibitors of human immunodeficiency virus type 1 (HIV-1) attachment 13. Synthesis and profiling of a novel amminium prodrug of the HIV-1 attachment inhibitor BMS-585248” (J Med Chem, 2013).

Experiments:
[1] = Permeability across human Caco2 cells; type: ADME, cell-based; conditions: Caco-2, read-out: permeability
[2] = Aqueous solubility of the compound; type: physicochemical
[3] = test system: Human immunodeficiency virus 1; assay: Antiviral activity against HIV1; type: functional, organism-based
[4] = test system: Hepatocyte; assay: Prodrug activation in rat hepatocytes assessed as BMS-585248 formation; type: cell-based
Summary of the method: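 In-house isolated rat hepatocytes incubated with prodrug (10 μM final) for 2 h at 37 °C in humidified 95/5% air/CO2; aliquots quenched in ice-cold acetonitrile, centrifuged, prodrug and parent quantified by LC/MS/MS.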

[5] = test system: Liver microsomes; assay: Prodrug activation in rat liver microsomes assessed as BMS-585248 formation; set-up: species or system Microsome
Summary of the method: (§1)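 Rat liver cytosol (2 mg/mL) or microsomes (1 mg/mL) incubated with prodrug (10 μM final) and 1 mM NADPH up to 2 h at 37 °C, shaking; anaerobic runs used nitrogen-purged 0.1 M phosphate buffer with 10 mM MgCl2 under humidified nitrogen for 60 min. Acetonitrile quench, LC/MS/MS of prodrug and parent.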

[6] = test system: Liver; assay: Prodrug activation in rat liver cytosol assessed as BMS-585248 formation; type: tissue-based; summary of the method: as §1
[7] = test system: Plasma; assay: Prodrug activation in rat plasma assessed as BMS-585248 formation; type: cell-free
Summary of the method: (§2)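 Prodrug at 10 μM final incubated 60 min at 37 °C in Tris-HCl buffer pH 7.4, rat blood or rat plasma, aerobic. Aliquots quenched with equal volume ice-cold acetonitrile, centrifuged, supernatant analysed by LC/MS/MS for prodrug and parent.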

[8] = Prodrug activation in Tris-HCl buffer assessed as BMS-585248 formation at pH 7.4; summary of the method: as §2
[9] = test system: Blood; assay: Prodrug activation in rat blood assessed as BMS-585248 formation; type: tissue-based; summary of the method: as §2
[10] = test system: Canis familiaris; assay: AUC in beagle dog assessed as BMS-585248 level at 5 mg/kg, po; type: ADME, organism-based, Canis lupus familiaris, Plasma; set-up: dose 5 mg/kg, route oral; conditions: in vivo
[11] = AUC in beagle dog at 5 mg/kg, po; type: ADME, organism-based, Canis lupus familiaris; set-up: dose 5 mg/kg, route oral; conditions: plasma
[12] = Cmax in beagle dog at 5 mg/kg, po; type: ADME, organism-based, Canis lupus familiaris; set-up: dose 5 mg/kg, route oral; conditions: in vivo
[13] = Half life in beagle dog at 1 mg/kg, iv; type: ADME, organism-based, Canis lupus familiaris; set-up: dose 1 mg/kg, route intravenous; conditions: in vivo
[14] = Volume of distribution in beagle dog at 1 mg/kg, iv; type: ADME, organism-based, Canis lupus familiaris; set-up: dose 1 mg/kg, route intravenous; conditions: in vivo
[15] = Clearance in beagle dog at 1 mg/kg, iv; type: ADME, organism-based, Canis lupus familiaris; set-up: dose 1 mg/kg, route intravenous; conditions: in vivo
[16] = Drug excretion in bile duct cannulated Sprague-Dawley rat urine at 1 mg/kg, iv up to 2 hrs; type: ADME, organism-based; set-up: dose 1 mg/kg, route intravenous; conditions: read-out: Drug excretion
Summary of the method: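 Bile duct/jugular vein cannulated male rats (n = 3) given prodrug 1 mg/kg IV; plasma, bile and urine collected up to 6 h. Biotransformation profiled by UPLC on C18 at 40 °C with gradient elution, positive electrospray full-scan MS and data-dependent MS/MS; relative percentages of prodrug, N-acetyl conjugate and parent reported.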

[17] = test system: Rattus norvegicus; assay: AUC in dual cannulated portal vein Sprague-Dawley rat assessed as BMS-585248 level at 5 mg/kg, po; type: ADME, organism-based, Plasma; set-up: dose 5 mg/kg, route oral; conditions: in vivo
[18] = test system: Rattus norvegicus; assay: Cmax in dual cannulated portal vein Sprague-Dawley rat assessed as BMS-585248 level at 5 mg/kg, po; type: ADME, organism-based; set-up: dose 5 mg/kg, route oral; conditions: in vivo
[19] = AUC in dual cannulated portal vein Sprague-Dawley rat at 5 mg/kg, po; type: ADME, organism-based; set-up: dose 5 mg/kg, route oral; conditions: plasma
[20] = Cmax in dual cannulated portal vein Sprague-Dawley rat at 5 mg/kg, po; type: ADME, organism-based; set-up: dose 5 mg/kg, route oral
[21] = test system: Rattus norvegicus; assay: AUClast in Sprague-Dawley rat assessed as BMS-585248 level at 5 mg/kg, po; type: ADME, organism-based, Plasma; set-up: time 0 - last, dose 5 mg/kg, route oral; conditions: in vivo
Summary of the method: (§3)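 Male rats (n = 3 per group) pretreated 2 days with saline or an antibiotic mix (bacitracin 400 mg/kg BID, neomycin sulfate 400 mg/kg BID, tetracycline 200 mg/kg), then given prodrug 5 mg/kg orally. Plasma to 24 h, stored −20 °C, LC/MS/MS quantitation of prodrug and parent.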

[22] = test system: Rattus norvegicus; assay: AUClast in bacitracin, neomycin sulfate and tetracycline treated Sprague-Dawley rat assessed as BMS-585248 level at 5 mg/kg, po; type: ADME, organism-based, Plasma; set-up: dose 5 mg/kg, route oral, time 0 - last; conditions: in vivo; summary of the method: as §3
[23] = test system: Rattus norvegicus; assay: Cmax in bacitracin, neomycin sulfate and tetracycline treated Sprague-Dawley rat assessed as BMS-585248 level at 5 mg/kg, po; type: ADME, organism-based; set-up: dose 5 mg/kg, route oral; conditions: in vivo; summary of the method: as §3
[24] = test system: Rattus norvegicus; assay: Total AUC in Sprague-Dawley rat assessed as BMS-585248 level at 200 mg/kg, po; type: ADME, organism-based; set-up: time AUCmax, dose 200 mg/kg, route oral; conditions: in vivo
Summary of the method: (§4)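 Oral dose escalation in male rats, groups of three, dosed by gavage from solutions in water with 0.5% methylcellulose: prodrug trifluoroacetate salt at 5, 25 and 200 mg/kg; parent at 15, 75 and 200 mg/kg. Plasma analysed by LC/MS/MS; noncompartmental PK.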

[25] = test system: Rattus norvegicus; assay: Total AUC in Sprague-Dawley rat assessed as BMS-585248 level at 25 mg/kg, po; type: ADME, organism-based; set-up: time AUCmax, dose 25 mg/kg, route oral; conditions: in vivo; summary of the method: as §4
[26] = test system: Rattus norvegicus; assay: Total AUC in Sprague-Dawley rat assessed as BMS-585248 level at 5 mg/kg, po; type: ADME, organism-based; set-up: dose 5 mg/kg, route oral, time AUCmax; conditions: in vivo; summary of the method: as §4
[27] = test system: Rattus norvegicus; assay: Cmax in Sprague-Dawley rat assessed as BMS-585248 level at 200 mg/kg, po; type: ADME, organism-based; set-up: dose 200 mg/kg, route oral; conditions: in vivo; summary of the method: as §4
[28] = test system: Rattus norvegicus; assay: Cmax in Sprague-Dawley rat assessed as BMS-585248 level at 25 mg/kg, po; type: ADME, organism-based; set-up: dose 25 mg/kg, route oral; conditions: in vivo; summary of the method: as §4
[29] = test system: Rattus norvegicus; assay: Cmax in Sprague-Dawley rat assessed as BMS-585248 level at 5 mg/kg, po; type: ADME, organism-based; set-up: dose 5 mg/kg, route oral; conditions: in vivo; summary of the method: as §4
[30] = test system: Rattus norvegicus; assay: AUC in Sprague-Dawley rat assessed as BMS-585248 level at 5 mg/kg, po; type: ADME, organism-based, Plasma; set-up: dose 5 mg/kg, route oral; conditions: in vivo
Summary of the method: (§5)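 Male rats, groups of three; prodrug trifluoroacetate salt given by IV bolus (1 mg/kg) or oral gavage (5 mg/kg) after overnight fast, both from a 1 mg/mL solution in PEG-400/ethanol 90/10 v/v. Plasma sampled up to 24 h, stored at −20 °C, parent and prodrug quantified by LC/MS/MS; noncompartmental analysis.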

[31] = AUC in Sprague-Dawley rat at 5 mg/kg, po; type: ADME, organism-based; set-up: dose 5 mg/kg, route oral; conditions: plasma; summary of the method: as §5
[32] = test system: Rattus norvegicus; assay: Cmax in Sprague-Dawley rat assessed as BMS-585248 level at 5 mg/kg, po after 6 hrs; type: ADME, organism-based; set-up: dose 5 mg/kg, route oral; conditions: in vivo
[33] = Cmax in Sprague-Dawley rat at 5 mg/kg, po after 6 hrs; type: ADME, organism-based; set-up: dose 5 mg/kg, route oral; conditions: in vivo
[34] = test system: Rattus norvegicus; assay: AUC in Sprague-Dawley rat assessed as BMS-585248 level at 1 mg/kg, iv; type: ADME, organism-based, Plasma; set-up: dose 1 mg/kg, route intravenous; conditions: in vivo; summary of the method: as §5
[35] = AUC in Sprague-Dawley rat at 1 mg/kg, iv; type: ADME, organism-based; set-up: dose 1 mg/kg, route intravenous; conditions: plasma; summary of the method: as §5
[36] = Half life in Sprague-Dawley rat at 1 mg/kg, iv; type: ADME, organism-based; set-up: dose 1 mg/kg, route intravenous; conditions: in vivo; summary of the method: as §5
[37] = test system: Rattus norvegicus; assay: Prodrug conversion in Sprague-Dawley rat assessed as BMS-585248 level at 1 mg/kg, iv after 5 mins; type: ADME, organism-based; set-up: dose 1 mg/kg, route intravenous; conditions: in vivo; summary of the method: as §5
[38] = Volume of distribution in Sprague-Dawley rat at 1 mg/kg, iv; type: ADME, organism-based; set-up: dose 1 mg/kg, route intravenous; conditions: in vivo; summary of the method: as §5
[39] = Clearance in Sprague-Dawley rat at 1 mg/kg, iv; type: ADME, organism-based; set-up: dose 1 mg/kg, route intravenous; conditions: in vivo; summary of the method: as §5
[40] = AUClast in Sprague-Dawley rat at 5 mg/kg, po; type: ADME, organism-based; set-up: time 0 - last, dose 5 mg/kg, route oral; conditions: plasma; summary of the method: as §3
[41] = AUClast in bacitracin, neomycin sulfate and tetracycline treated Sprague-Dawley rat at 5 mg/kg, po; type: ADME, organism-based; set-up: time 0 - last, dose 5 mg/kg, route oral; conditions: plasma; summary of the method: as §3
[42] = test system: Rattus norvegicus; assay: Cmax in bacitracin, neomycin sulfate and tetracycline treated Sprague-Dawley rat at 5 mg/kg, po; type: ADME, organism-based; set-up: dose 5 mg/kg, route oral; conditions: in vivo; summary of the method: as §3
[43] = Total AUC in Sprague-Dawley rat at 200 mg/kg, po; type: ADME, organism-based; set-up: time AUCmax, dose 200 mg/kg, route oral; conditions: in vivo; summary of the method: as §4
[44] = Total AUC in Sprague-Dawley rat at 75 mg/kg, po; type: ADME, organism-based; set-up: time AUCmax, dose 75 mg/kg, route oral; conditions: in vivo; summary of the method: as §4
[45] = Cmax in Sprague-Dawley rat at 75 mg/kg, po; type: ADME, organism-based; set-up: dose 75 mg/kg, route oral; conditions: in vivo; summary of the method: as §4
[46] = Cmax in Sprague-Dawley rat at 200 mg/kg, po; type: ADME, organism-based; set-up: dose 200 mg/kg, route oral; conditions: in vivo; summary of the method: as §4
[47] = Cmax in Sprague-Dawley rat at 15 mg/kg, po; conditions: in vivo
[48] = Total AUC in Sprague-Dawley rat at 15 mg/kg, po; conditions: in vivo

SMILES: N[n+]1ccn(-c2ncc(F)c3c(C(=O)C(=O)N4CCN(C(=O)c5ccccc5)CC4)c[nH]c23)n1.[Cl-]
- Papp [1]: 15 nm/s
- solubility [2]: 1.76 mg/mL
- EC50 [3]: 1.76 nM
- Drug metabolism [4]: Not Active
- Drug metabolism [5]: Not Active
- Drug metabolism [6]: Not Active
- Drug metabolism [7]: Not Active
- Drug metabolism [8]: Not Active
- Drug metabolism [9]: Not Active
- AUC [10]: 8.064 µM·h
- AUC [11]: 0.217 µM·h
- Cmax [12]: 0.139 µM
- half-life [13]: 54 min
- Vd [14]: 0.3 L/kg
- clearance [15]: 0.828 L/h/kg

SMILES: N[n+]1ccn(-c2ncc(F)c3c(C(=O)C(=O)N4CCN(C(=O)c5ccccc5)CC4)c[nH]c23)n1.O=C([O-])C(F)(F)F
- dose excreted at 2 h [16]: 80%
- AUC [17]: 23.873 µM·h
- Cmax [18]: 2.14 µM
- AUC [19]: 0.035 µM·h
- Cmax [20]: 0.074 µM
- AUClast [21]: 0.112 µM·h
- AUClast [22]: 0.148 µM·h
- Cmax [23]: 0.079 µM
- AUC [24]: 996 µM·h
- AUC [25]: 72 µM·h
- AUC [26]: 8 µM·h
- Cmax [27]: 77 µM
- Cmax [28]: 12 µM
- Cmax [29]: 1.3 µM
- AUC [30]: 28.098 µM·h
- AUC [31]: 0.0208 µM·h
- Cmax [32]: 3.12 µM
- Cmax [33]: 0.023 µM
- AUC [34]: 3.22 µM·h
- AUC [35]: 1.55 µM·h
- half-life [36]: 18 min
- Drug metabolism [37]: Active
- Vd [38]: 0.29 L/kg
- clearance [39]: 1.38 L/h/kg

SMILES: CC(=O)N[n+]1ccn(-c2ncc(F)c3c(C(=O)C(=O)N4CCN(C(=O)c5ccccc5)CC4)c[nH]c23)n1
- dose excreted at 2 h [16]: 16.5%

SMILES: O=C(C(=O)N1CCN(C(=O)c2ccccc2)CC1)c1c[nH]c2c(-n3ccnn3)ncc(F)c12
- EC50 [3]: 0.06 nM
- dose excreted at 2 h [16]: 3.5%
- AUC(0-t) [40]: 47.5 µM·h
- AUC(0-t) [41]: 13.8 µM·h
- Cmax [42]: 0.018 µM
- AUC [43]: 145 µM·h
- AUC [44]: 115 µM·h
- Cmax [45]: 8.4 µM
- Cmax [46]: 11 µM
- Cmax [47]: 6.6 µM
- AUC [48]: 42 µM·h
